5 compounds from ChEMBL document CHEMBL1123541, “Preparation and antitumor activity of 7-substituted 1,2-aziridinomitosenes” (J Med Chem, 1986) can be followed below.

Series [1] concerns Mus musculus. Nature of the series: Average weight change of BDF1 female mice at a dose of 1.6 mg/kg per injection. The series is classed as functional. The essentials:
(§1)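 BDF1 female mice implanted ip with 10^6 ascites leukemia cells, then given the aziridinomitosene on day 1 only, six mice per dose. Average weight change is the weight difference between the treated and control groups.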

For series [2], the system named is P388. Nature of the series: Compound was tested for antitumor activity against P388 Murine leukemia in BDF1 female mice at a dose of 3.2 mg/kg per injection. The format is functional, Mus musculus. The essentials: (§2)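 P388 ascites cells (10^6) implanted ip into BDF1 female mice. Aziridinomitosene given on day 1 only, six mice per dose; ten saline-treated mice on day 1 only as controls. Read-out is median survival time in days, %T/C = MST treated/MST control × 100, with 125 taken as significant. Mitomycin C run as a positive control at its optimal dose.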

Series [3] has as its system P388. Description: Compound was tested for antitumor activity against P388 Murine leukemia in BDF1 female mice at a dose of 6.4 mg/kg per injection. The series is classed as functional, Mus musculus. In outline:
as §2

The test system of series [4] is Mus musculus. Nature of the series: Average weight change of BDF1 female mice at a dose of 25.6 mg/kg per injection. The format is functional. In outline:
as §1

Series [5] concerns Mus musculus. Nature of the series: Average weight change of BDF1 female mice at a dose of 51.2 mg/kg per injection. The series is classed as functional. The essentials: as §1
Series [6] has as its system Mus musculus. Nature of the series: Average weight change of BDF1 female mice at a dose of 3.2 mg/kg per injection. The series is classed as functional. In outline:
as §1

Series [7] relates to Mus musculus. Nature of the series: Average weight change of BDF1 female mice at a dose of 12.8 mg/kg per injection. The format is functional. In outline: as §1
In series [8] the test system is P388. Description: Compound was tested for antitumor activity against P388 Murine leukemia in BDF1 female mice at a dose of 1.6 mg/kg per injection (MST treated / MST control x 100). The format is functional, Mus musculus. In outline: as §2
The subject of series [9] is P388. Description: (§3) Compound was tested for antitumor activity against P388 Murine leukemia in BDF1 female mice at a dose of 12.8 mg/kg per injection. The series is classed as functional, Mus musculus. In outline:
as §2

Series [10] deals with P388. Description: Compound was tested for antitumor activity against P388 Murine leukemia in BDF1 female mice at a dose of 25.6 mg/kg per injection. The format is functional, Mus musculus. In outline: as §2
The nature of series [11]: Partition coefficient (logP). The format is physicochemical. To be noted: octanol/water.
For series [12], the system named is P388. Nature of the series: Minimum effective dose determined against P-388 Murine leukemia in BDF1 female mice. The format is functional. To be noted: Mus musculus, read-out: MED.
The test system of series [13] is Mus musculus. Nature of the series: Average weight change of BDF1 female mice at a dose of 6.4 mg/kg per injection. The series is classed as functional. The essentials:
as §1

For series [14], the system named is P388. Nature of the series: Compound was tested for antitumor activity against P388 Murine leukemia in BDF1 female mice at a dose of 51.2 mg/kg per injection. The format is functional, Mus musculus. The essentials:
as §2

Series [15] concerns P388. Nature of the series: Compound was tested for antitumor activity against P388 Murine leukemia in BDF1 female mice at a dose of 1.6 mg/kg per injection. The format is functional, Mus musculus. The essentials: as §2
The subject of series [16] is P388. Nature of the series: Compound was tested for antitumor activity against P388 Murine leukemia in BDF1 female mice at a dose of 3.2 mg/kg per injection (MST treated / MST control x 100). The series is classed as functional, Mus musculus. In outline:
as §2

In series [17] the test system is P388. The description is as §3. The format is functional, Mus musculus. Details: unit not given here. In outline: as §2
Series [18] has as its system Mus musculus. Description: Average weight change of BDF1 female mice at a dose of 32 mg/kg per injection. The series is classed as functional. In outline: as §1
Series [19] has as its system Mus musculus. Description: Average weight change of BDF1 female mice at a dose of 64 mg/kg per injection. The series is classed as functional. The essentials: as §1
Series [20] concerns P388. Description: Compound was tested for antitumor activity against P388 Murine leukemia in BDF1 female mice at a dose of 64 mg/kg per injection. The series is classed as functional, Mus musculus. The essentials:
as §2

Series [21] concerns L1210. Nature of the series: Compound was tested for antitumor activity against L-1210 Murine leukemia in BDF1 female mice at dose of 20 mg/kg inj. The series is classed as functional, Mus musculus. In outline:
(§4)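 L-1210 run per NCI protocol. 10^6 ascites cells implanted ip into BDF1 female mice. Aziridinomitosene given on day 1 only, six mice per dose, with a control group of 36 mice. Median survival time in days is recorded, and %T/C = MST treated/MST control × 100, with 125 taken as significant.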

Series [22] deals with Mus musculus. Nature of the series: Average weight change of BDF1 female mice at a dose of 16 mg/kg per injection. The format is functional. In outline:
as §1

Series [23] relates to P388. Description: Compound was tested for antitumor activity against P388 Murine leukemia in BDF1 female mice at a dose of 16 mg/kg per injection. The format is functional, Mus musculus. In outline: as §2
For series [24], the system named is Mus musculus. Description: Average weight change of BDF1 female mice at a dose of 8 mg/kg per injection. The series is classed as functional. In outline: as §1
Series [25] has as its system P388. Description: Compound was tested for antitumor activity against P388 Murine leukemia in BDF1 female mice at a dose of 32 mg/kg per injection. The series is classed as functional, Mus musculus. The essentials: as §2
Series [26] deals with L1210. Nature of the series: Compound was tested for antitumor activity against L-1210 Murine leukemia in BDF1 female mice at dose of 40 mg/kg inj. The format is functional, Mus musculus. The essentials: as §4
In series [27] the test system is P388. Description: Compound was tested for antitumor activity against P388 Murine leukemia in BDF1 female mice at a dose of 8 mg/kg per injection. The series is classed as functional, Mus musculus. The essentials:
as §2

Series [28] relates to P388. Nature of the series: Compound was tested for antitumor activity against P388 Murine leukemia in BDF1 female mice at a dose of 1.6 mg/kg per injection given as MST treated / MST control x 100. The series is classed as functional, Mus musculus. In outline:
as §2

In series [29] the test system is Mus musculus. Description: Average weight change of BDF1 female mice at a dose of 48 mg/kg per injection. The format is functional. The essentials:
as §1

Series [30] concerns Mus musculus. Nature of the series: Average weight change of BDF1 female mice at a dose of 12 mg/kg per injection. The series is classed as functional. In outline:
as §1

Series [31] deals with L1210. Description: Compound was tested for antitumor activity against L-1210 Murine leukemia in BDF1 female mice at a dose of 12 mg/kg per injection. The format is functional, Mus musculus. The essentials: as §4
Series [32] concerns Mus musculus. Nature of the series: Average weight change of BDF1 female mice at a dose of 6 mg/kg per injection. The format is functional. The essentials: as §1
For series [33], the system named is L1210. Nature of the series: Compound was tested for antitumor activity against L-1210 Murine leukemia in BDF1 female mice at a dose of 6 mg/kg per injection. The series is classed as functional, Mus musculus. The essentials:
as §4

Series [34] concerns L1210. Description: Compound was tested for antitumor activity against L-1210 Murine leukemia in BDF1 female mice at a dose of 24 mg/kg per injection. The series is classed as functional, Mus musculus. The essentials: as §4
Series [35] deals with Mus musculus. Nature of the series: Average weight change of BDF1 female mice at a dose of 24 mg/kg per injection. The series is classed as functional. The essentials:
as §1

Series [36] relates to L1210. Nature of the series: Compound was tested for antitumor activity against L-1210 Murine leukemia in BDF1 female mice at a dose of 48 mg/kg per injection. The format is functional, Mus musculus. In outline:
as §4

As usually defined, the T/C is the result in the treated group divided by that in the control group, in per cent. Usually logP stands for a log measure of how a compound divides between an organic and an aqueous phase. Turning to `CC1=C(N2CC2C)C(=O)c2c(COC(N)=O)c3n(c2C1=O)CC1NC31` (centres undefined), the Weight change in the series on Mus musculus [1] was 0 g; in the series on Mus musculus [4], -1 g; in the series with Mus musculus [5], -1.3 g; with Mus musculus [6], 0 g; with Mus musculus [7], -0.5 g; in the series with Mus musculus [13] it was -0.4 g. Besides, the MST in the series on P388 [2] was 138 days; in the series with P388 [3], 144 %T/C; in the series with P388 [9] it was 156 days; with P388 [10] it was 181 % T/C; with P388 [14] it was 219 days. In the series with P388 [8], this compound registered a T/C of 125%. Besides, the logP in series [11] was 0.82. Besides, in the series on P388 [12], the minimal effective dose came out at 1.6 mg/kg.

In the case of `CC1=C(N2CC2)C(=O)c2c(COC(N)=O)c3n(c2C1=O)CC1C3N1C` (centres undefined), the Weight change in the series with Mus musculus [1] is reported as -1.3 g; in the series on Mus musculus [4] it was -2.2 g; with Mus musculus [5] it was -2.5 g; in the series on Mus musculus [6], 0 g; with Mus musculus [7], -1.9 g; in the series on Mus musculus [13] it was -1.1 g. For the same compound, the MST in the series on P388 [3] was determined as 172 %T/C; in the series with P388 [10] it was 239 % T/C; in the series with P388 [15], 122 days; with P388 [14] it was 139 days; in the series on P388 [17] it was 172. Moreover, the logP in series [11] came out at 0.71. Also, the minimal effective dose with P388 [12] was determined as 1.6 mg/kg. In addition, the T/C in the series with P388 [16] was found to be 117%.

Consider `C#CCNC1=C(C)C(=O)c2c(c(COC(N)=O)c3n2CC2NC32)C1=O` (centres undefined), for which the Weight change in the series with Mus musculus [18] is 0 g; in the series with Mus musculus [19], -0.9 g; with L1210 [21], -1.8 g; in the series with Mus musculus [22], -0.3 g; in the series on Mus musculus [24], -0.2 g; in the series with L1210 [26], -2.8 g. For the same compound, the MST in the series on P388 [20] is 172 days; in the series on P388 [23] it was 128 days; with P388 [25] it was 144 days; in the series on P388 [27] it was 122 days. For the same compound, the T/C turned out to be 122% with L1210 [21] and 140% in the series with L1210 [26]. The compound also showed a lipophilicity (logP) in series [11] of 1.21. Further, the minimal effective dose with P388 [12] was found to be 16 mg/kg.

For `CC1=C(N)C(=O)c2c(COC(N)=O)c3n(c2C1=O)CC1C3N1C` (centres undefined), in the series on P388 [28], the T/C was found to be 211%. Moreover, the Weight change with Mus musculus [4] was -0.1 g; with Mus musculus [7], -0.4 g. The MST was 100 days in the series on P388 [9] and 100 % T/C in the series with P388 [10].

On to `CC1=C(N)C(=O)c2c(COC(N)=O)c3n(c2C1=O)CC1NC31` (centres undefined), for which the Weight change in the series on Mus musculus [29] is recorded as 0.2 g; with Mus musculus [30], 0 g; in the series on Mus musculus [4], -0.8 g; with Mus musculus [7] it was -0.8 g; with Mus musculus [32] it was 0.1 g; in the series on Mus musculus [35], -0.3 g. This compound also yielded a Weight change in the series on Mus musculus [13] of -1.2 g. For the same compound, the MST in the series with P388 [3] was found to be 117 %T/C; with P388 [9] it was 117 days; in the series with P388 [10], 128 % T/C; with L1210 [34], 100 days; with L1210 [36] it was 94 days. The values for the T/C in the series with P388 [28], with L1210 [31] and with L1210 [33] were 211%, 100% and 100%, respectively. The compound further came in with a logP in series [11] of 0.23. In the series on P388 [12], the minimal effective dose was 25.6 mg/kg.
